# According to article PMC3331960 (Nature chemical biology, 2012):
# Values joined by “and” are separate entries in the source; they are usually repeats but may differ in a detail not shown here. Equal entries are not always repeated.
# Tests used:
# [1] = tested on: Arabidopsis wild type plants (Col-0); assay: Root elongation assay of seedlings; assay type: in vivo, Arabidopsis thaliana; settings: 40 or 80 nM 2,4-D, 4 days, Col-0 seedlings
# Procedure, shortened: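 Seedlings grown 5 days on MS medium, then transferred to medium with 2,4-D. Root elongation was measured after 4 more days and expressed as a proportion of growth without auxin. Col-0, tir1-1 and tir1-1 afb2-3 were tested; error bars are STDEV.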
# TIR1-IAA7 DII [2] = biological target: T1, TIR1-IAA7 DII (Arabidopsis thaliana, UniProt Q38825+Q570C0, DEL96-243); assay: Surface plasmon resonance, TIR1 over immobilized IAA7 DII peptide; assay type: binding; settings: for TIR1 association with the DII peptide (SPR): co-injection of TIR1 with auxin, vs no auxin
# TIR1-IAA7 interaction = biological target: T2, TIR1-IAA7 interaction (Arabidopsis thaliana, UniProt Q38825+Q570C0); assay: LexA yeast two-hybrid, auxin-induced TIR1-IAA7 interaction; assay type: cell-based; settings: 50 μM auxins in selective media
# T2 sequence (Q570C0 1-594): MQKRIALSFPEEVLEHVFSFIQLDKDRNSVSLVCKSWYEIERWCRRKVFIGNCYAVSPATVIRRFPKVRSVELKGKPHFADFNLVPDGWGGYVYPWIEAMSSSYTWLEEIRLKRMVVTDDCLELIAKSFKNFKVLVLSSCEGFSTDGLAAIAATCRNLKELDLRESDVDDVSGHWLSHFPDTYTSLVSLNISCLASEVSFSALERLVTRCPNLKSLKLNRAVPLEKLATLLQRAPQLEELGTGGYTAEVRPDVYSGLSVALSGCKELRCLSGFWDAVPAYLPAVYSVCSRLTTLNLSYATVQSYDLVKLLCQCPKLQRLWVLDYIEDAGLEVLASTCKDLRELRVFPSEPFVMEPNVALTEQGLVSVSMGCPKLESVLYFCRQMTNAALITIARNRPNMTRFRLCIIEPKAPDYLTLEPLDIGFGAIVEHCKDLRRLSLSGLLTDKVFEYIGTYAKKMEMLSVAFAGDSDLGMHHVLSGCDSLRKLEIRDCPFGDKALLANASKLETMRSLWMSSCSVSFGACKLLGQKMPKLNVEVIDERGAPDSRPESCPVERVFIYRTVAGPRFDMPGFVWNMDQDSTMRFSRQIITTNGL
# T2 sequence (Q38825 1-243): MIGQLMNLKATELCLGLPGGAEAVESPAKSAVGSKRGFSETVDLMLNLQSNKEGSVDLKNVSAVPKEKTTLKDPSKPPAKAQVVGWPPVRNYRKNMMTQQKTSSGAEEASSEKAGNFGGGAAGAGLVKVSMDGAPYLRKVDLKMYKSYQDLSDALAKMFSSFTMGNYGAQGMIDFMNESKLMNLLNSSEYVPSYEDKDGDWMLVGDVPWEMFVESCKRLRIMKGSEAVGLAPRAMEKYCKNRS
# TIR1-IAA7 = biological target: T3, TIR1-IAA7 (Arabidopsis thaliana, UniProt Q38825+Q570C0); assay: [3H]-IAA radioligand binding
# T3 sequence (Q570C0 1-594): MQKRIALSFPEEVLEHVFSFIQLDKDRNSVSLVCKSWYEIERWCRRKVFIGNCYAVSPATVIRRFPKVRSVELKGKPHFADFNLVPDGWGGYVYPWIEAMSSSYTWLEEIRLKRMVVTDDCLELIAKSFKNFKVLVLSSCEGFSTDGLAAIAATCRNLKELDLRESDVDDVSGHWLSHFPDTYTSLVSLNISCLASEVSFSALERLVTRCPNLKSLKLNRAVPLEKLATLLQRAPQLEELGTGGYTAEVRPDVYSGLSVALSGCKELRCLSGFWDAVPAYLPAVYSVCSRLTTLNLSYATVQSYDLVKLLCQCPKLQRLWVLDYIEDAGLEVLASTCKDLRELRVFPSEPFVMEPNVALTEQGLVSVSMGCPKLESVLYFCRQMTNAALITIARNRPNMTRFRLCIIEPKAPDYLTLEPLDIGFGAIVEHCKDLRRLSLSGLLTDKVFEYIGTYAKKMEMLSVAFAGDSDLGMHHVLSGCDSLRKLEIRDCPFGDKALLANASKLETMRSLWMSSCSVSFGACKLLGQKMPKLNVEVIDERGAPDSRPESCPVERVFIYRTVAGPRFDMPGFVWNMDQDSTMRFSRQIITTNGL
# T3 sequence (Q39255 1-160 partner): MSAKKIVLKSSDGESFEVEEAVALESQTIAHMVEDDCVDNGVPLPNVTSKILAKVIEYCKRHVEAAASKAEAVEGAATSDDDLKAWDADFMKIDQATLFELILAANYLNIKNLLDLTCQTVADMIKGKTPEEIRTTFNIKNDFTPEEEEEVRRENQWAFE
# T3 sequence (Q38825 1-243): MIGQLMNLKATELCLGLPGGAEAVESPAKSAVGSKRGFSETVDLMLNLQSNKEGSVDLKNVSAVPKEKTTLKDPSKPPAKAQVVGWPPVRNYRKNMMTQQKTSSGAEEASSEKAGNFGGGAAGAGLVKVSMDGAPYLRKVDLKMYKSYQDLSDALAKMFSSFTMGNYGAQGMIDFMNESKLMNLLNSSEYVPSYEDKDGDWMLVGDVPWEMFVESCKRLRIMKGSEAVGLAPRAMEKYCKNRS
# Procedure, shortened: (§1)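 ASK1-TIR1 or ASK1-AFB5 (0.44 μg, insect cells) with E. coli GST-IAA7 (1:10 molar), >1 h at 4°C in pH 8.0 Tris binding buffer. KD from [³H]-IAA saturation binding. Ki from competition with cold 1-NAA, 2,4-D or picloram against fixed [³H]-IAA (5–100 nM), fitted to a one-site competition model by nonlinear regression. Filter binding with scintillation read-out; triplicates.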
# IAA7 = IAA7 (Arabidopsis thaliana, UniProt Q38825); assay: [3H]-IAA binding at 200 nM, IAA7 alone; settings: 200 nM [3H] IAA
# Procedure, shortened: (§2)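 ASK1-TIR1 (tagged, co-expressed in Hi5 insect cells) and GST-Aux/IAA or mutant (E. coli), at 0.44 μg and 1:10 molar ratio as applicable, or synthetic biotinylated degron peptide. Incubated >1 h at 4°C in Tris-HCl pH 8.0/200 mM NaCl/10% glycerol/0.1% Tween 20 with [³H]-IAA (20 Ci/mmol). Trapped on PEI-treated glass-fibre filters, washed thrice, scintillation counted. Nonspecific binding determined with 1000x cold IAA.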
# TIR1-IAA1 = TIR1-IAA1 (Arabidopsis thaliana, UniProt P49677+Q570C0); assay: [3H]-IAA homologous competitive binding, TIR1-IAA1; settings: Kd (Mean ± SEM), TIR1-IAA1, homologous competition
# Procedure, shortened: (§3)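 Homologous competition: insect-cell ASK1-TIR1 (0.44 μg) plus E. coli GST-Aux/IAA (1:10 molar), in pH 8.0 Tris binding buffer, >1 h at 4°C. Fixed [³H]-IAA (5, 10, 25 or 100 nM, kept below half the IC50) with rising cold IAA. Filter binding, scintillation counting. Specific binding fitted to a one-site competition model by nonlinear regression. Independent assays run in triplicate.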
# TIR1-IAA7 DII [3] = biological target: T1, TIR1-IAA7 DII; assay: [3H]-IAA saturation binding, TIR1 with biotinylated IAA7 DII peptide; settings: Kd (Mean ± SEM), TIR1-biotinylated peptide DII of IAA7, saturation binding
# TIR1-IAA14 = TIR1-IAA14 (Arabidopsis thaliana, UniProt Q38832+Q570C0); assay: [3H]-IAA homologous competitive binding, TIR1-IAA14; settings: TIR1-IAA14, homologous competition
# Procedure, shortened: as §3
# TIR1-bdl = TIR1-bdl (Arabidopsis thaliana, UniProt Q570C0); assay: [3H]-IAA binding at 200 nM, TIR1-ASK1 with bdl; settings: 200 nM [3H] IAA, TIR1-ASK1 and bdl
# Procedure, shortened: as §2
# TIR1-IAA3 = TIR1-IAA3 (Arabidopsis thaliana, UniProt Q38822+Q570C0); assay: [3H]-IAA saturation binding, TIR1-IAA3; settings: Kd (Mean ± SEM)
# Procedure, shortened: (§4)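 Saturation binding: insect-cell ASK1-TIR1 (0.44 μg) with GST-tagged full-length, truncated or degron-mutated IAA protein from E. coli (1:10 molar). Incubated >1 h at 4°C in pH 8.0 Tris/NaCl/glycerol/Tween buffer with at least six [³H]-IAA concentrations either side of the KD. Filter-trapped and scintillation counted; nonspecific binding determined with 1000x cold IAA. KD by nonlinear regression; independent assays in triplicate.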
# TIR1-IAA7^axr2-1 = TIR1-IAA7^axr2-1 (Arabidopsis thaliana, UniProt Q38825+Q570C0, P87S); assay: [3H]-IAA binding at 200 nM, TIR1-IAA7 axr2-1; settings: 200 nM [3H] IAA
# Procedure, shortened: as §2
# TIR1-IAA7 K35Q R36Q = TIR1-IAA7 K35Q R36Q (Arabidopsis thaliana, UniProt Q38825+Q570C0, K35Q/R36Q); assay: [3H]-IAA binding at 200 nM, TIR1-IAA7 K35Q R36Q; settings: 200 nM [3H]-IAA, Lys35Gln Arg36Gln mutant compared to TIR1-IAA7
# TIR1-IAA7 K35Q = TIR1-IAA7 K35Q (Arabidopsis thaliana, UniProt Q38825+Q570C0, K35Q); assay: [3H]-IAA binding at 200 nM, TIR1-IAA7 K35Q; settings: 200 nM [3H]-IAA, Lys35Gln mutant compared to TIR1-IAA7
# TIR1-slr = assay: [3H]-IAA binding at 200 nM, TIR1-ASK1 with slr; set-up: species or system Arabidopsis thaliana; settings: 200 nM [3H] IAA, TIR1-ASK1 and slr
# Procedure, shortened: as §2
# TIR1 = TIR1 (Arabidopsis thaliana, UniProt Q570C0); assay: [3H]-IAA binding at 200 nM, TIR1 alone; settings: 200 nM [3H] IAA
# Procedure, shortened: as §2
# TIR1-IAA28 = TIR1-IAA28 (Arabidopsis thaliana, UniProt Q570C0+Q9XFM0); assay: [3H]-IAA homologous competitive binding, TIR1-IAA28; settings: Kd (Mean ± SEM), TIR1-IAA28, homologous competition
# Procedure, shortened: as §3
# TIR1-IAA31 = TIR1-IAA31 (Arabidopsis thaliana, UniProt Q570C0+Q8H174); assay: [3H]-IAA binding, TIR1-IAA31
# Procedure, shortened: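 ASK1-TIR1 (insect cells, 0.44 μg) and full-length GST-IAA31 (E. coli, 1:10 molar) were incubated with [³H]-IAA >1 h at 4°C in pH 8.0 Tris buffer, then filter-bound and scintillation counted. KD came from nonlinear regression of saturation and/or homologous competition binding data; independent assays run in triplicate.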
# TIR1-DI-DII = TIR1-DI-DII (Arabidopsis thaliana, UniProt Q38825+Q570C0); assay: [3H]-IAA saturation binding, TIR1-DI-DII
# Procedure, shortened: as §4
# AFB5-IAA7 = AFB5-IAA7 (Arabidopsis thaliana, UniProt Q38825+Q9LTX2); assay: [3H]-IAA radioligand binding
# Procedure, shortened: as §1
# TIR1-IAA12 GWPPVR = TIR1-IAA12 GWPPVR (Arabidopsis thaliana, UniProt Q38830+Q570C0, G77R/I76V); assay: [3H]-IAA saturation binding, TIR1-IAA12 GWPPVR
# Procedure, shortened: as §4
# IAA7 DII = IAA7 DII (Arabidopsis thaliana, UniProt Q38825); assay: [3H]-IAA binding at 200 nM, IAA7 DII peptide alone; settings: 200 nM [3H] IAA
# Procedure, shortened: as §2
# TIR1-IAA17 = TIR1-IAA17 (Arabidopsis thaliana, UniProt P93830+Q570C0); assay: [3H]-IAA homologous competitive binding, TIR1-IAA17; settings: Kd (Mean ± SEM), TIR1-IAA17, homologous competition
# Procedure, shortened: as §3
smiles,measurement,setting,value
"O=C(O)COc1ccc(Cl)cc1Cl [2,4-D, 2,4-dichlorophenoxyacetic acid]",root elongation,[1],inhibits root growth elongation
same,dissociation of the TIR1-IAA7 DII complex (SPR),TIR1-IAA7 DII [2]; 50 μM ligand concentration,much more rapid dissociation rate
same,TIR1 association with the DII peptide (SPR),TIR1-IAA7 DII [2],enhanced association with the peptide
same,TIR1-IAA7 interaction in yeast (β-galactosidase expression),TIR1-IAA7 interaction,"promoted TIR1-IAA7 interaction, but not to the same extent as IAA"
same,Ki,"TIR1-IAA7; Ki (Mean ± SEM), TIR1-IAA7, cold competitor vs [3H] IAA",248 to 1000 nM
"O=C(O)Cc1c[nH]c2ccccc12 [IAA, Indole-3-acetic acid]",binding of [3H] IAA,IAA7,lacked appreciable binding
same,Kd,TIR1-IAA1,44.3 ± 6.67 nM
same,Kd,TIR1-IAA7 DII [3],218 nM
same,Kd,TIR1-IAA14,10.1 nM
same,specific binding of [3H] IAA,TIR1-bdl,abolish specific auxin binding
same,Kd,TIR1-IAA3,17 ± 3.43 nM
same,binding of [3H] IAA,TIR1-IAA7^axr2-1,did not bind auxin
same,auxin binding diminished,TIR1-IAA7 K35Q R36Q,around 50%
same,auxin binding diminished,TIR1-IAA7 K35Q,around 50%
same,TIR1 association with the DII peptide (SPR),TIR1-IAA7 DII [2],enhanced association with the peptide
same,specific binding of [3H] IAA,TIR1-slr,abolish specific auxin binding
same,Kd,TIR1-IAA7,17.8 ± 7.81 nM
same,binding of [3H] IAA,TIR1,lacked appreciable binding
same,Kd,TIR1-IAA28,~75 nM and 75 nM
same,Kd,TIR1-IAA31,> 1000 nM
same,Kd,TIR1-DI-DII,13.8 ± 4.63 nM
same,Kd,AFB5-IAA7,51.3 ± 12.6 nM
same,Kd,TIR1-IAA12 GWPPVR,72.5 ± 21.6 nM
same,binding of [3H] IAA,IAA7 DII,lacked appreciable binding
same,Kd,TIR1-IAA17,33 ± 3 nM
